Experiment: Toxicity liver stage against HepG2, at 10uM
Type: cell-based
Set-up: test concentration 10 uM, cell line HepG2-A16-CD81EGFP
Conditions: human, HepG2-A16-CD81EGFP cells; read-out: INHIBITION
In short: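 Uninfected HepG2-A16-CD81EGFP cells, 3 × 10^3 per well, 1536-well, plated on prespotted compound at 10 μM final, parasite-free screening media added to match infected plates; puromycin 10 μM positive, DMSO 0.5% negative; run in parallel with 48 h PbLuc assay at 37 °C, 5% CO2; viability by CellTiter-Glo luminescence, normalized to controls.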

SMILES	cytotoxicity at 10 µM
NC(=O)Cn1ccc(O)c(Cc2ccc(Cl)cc2Cl)c1=O	8.85%
Cc1nc(C)c(CN2CCOC[C@H](Oc3ccccc3)C2)s1	7.53%
Nc1nc2c(c3c1C(=O)NC3=O)CCCC2	10.2%
O=C(CNC(=O)c1cnccn1)Nc1ncc[nH]1	-43.4%
CC(=O)Nc1cccc2c1ccn2CC(=O)Nc1n[nH]c(CC(C)C)n1	-0.473%
COc1ncc(NS(=O)(=O)c2ccc(OC)c(C)c2)c(OC)n1	34.8%
Cc1cc(S(=O)(=O)N2CCC(N3CCC(O)C3)CC2)c(Cl)cc1Cl (centres undefined)	0.944%
O=C(NC[C@H]1C[C@@H]2CN(C(=O)c3ccno3)C[C@@H]2O1)C1CCC1	-5.21%
Cn1cnc2c1C(C(=O)N1CCCO1)N(C(=O)c1ccccc1)CC2 (centres undefined)	-0.234%
COCC(=O)N1CCC2(CC1)CC(OC)CO2 (centres undefined)	-1.56%
CN(C)CC(=O)N1CCc2ncnc(-c3ccsc3)c2CC1	-12.3%
CCN1CC2(CC1=O)CN(C(=O)c1cccs1)CCN(C(=O)N(C)C)C2 (centres undefined)	2%
Cn1cc(CN2CC[C@]3(C[C@H](OCc4ccccn4)CO3)C2)cn1	-1.08%
CSC1=Nc2c(cnn2-c2ccc(C)cc2)C2=NCCCN12	10.3%
O=C(Cn1nc2c(cc1=O)CCCC2)NC(C(=O)O)c1ccccc1 (centres undefined)	5.7%
Cc1nn(C)cc1CN(C)C(=O)c1ccncc1	-5.51%
O=C(Nc1cnn(COc2ccc(F)cc2Cl)c1)C1CC1	-10.6%
Cc1c2nnn(CC(=O)N(C)C)c(=O)c2nn1C	-4.26%
Cc1cccc(Nc2ccc(C3CCCCN3)cn2)n1 (centres undefined)	-1.93%
Cc1csc(NC(=O)c2cnc(C3CCCN(C)C3)cn2)n1 (centres undefined)	-21.3%
CC(C)Oc1ccc(CN2CCC(c3n[nH]c4ncccc34)CC2)cc1	-21.4%
O=C(c1cnccn1)N1CCCC(Cc2cccc3ncccc23)C1 (centres undefined)	12%

SMILES	cytotoxicity at 10 µM
COc1cc(CNc2cnn(C(C)(C)C)c(=O)c2Cl)ccn1	55.9%
Cc1ccc(-c2nc(CC(=O)NCC3CCOC3)cs2)o1 (centres undefined)	-43%
Cc1nc(-c2ccccc2)ccc1C(=O)N1CCN(CCO)CC1	-53.9%
CC(C)C(NCc1ccc(Cn2cncn2)cc1)c1ccc(F)cn1 (centres undefined)	-0.593%
Cc1ccc(CN2CCS(=O)(=O)C(C)(C)C2)cc1C	1.05%
CC(CNC(=O)c1cnccn1)Oc1ccc(F)cc1 (centres undefined)	-2.55%
N#Cc1csc(CN(CC(=O)N2CCCC2)CC2CCCO2)c1 (centres undefined)	-6.26%
COc1ccc(CNC(C)c2ccc(Cl)c(Cl)c2)c(OC)c1OC (centres undefined)	14.2%
Cc1[nH]ncc1CCCNC(=O)Nc1ccc2c(c1)OC1(CCCC1)O2	18.6%
O=S(=O)(NCCCN1CCCC1)c1cc(F)cc(F)c1	8.84%
COc1cccc(CN(C)CC2=Nc3ccccc3S(=O)(=O)N2)c1	36.4%
Cc1ccsc1CN(C)c1nc2c(cnn2C(C)(C)C)c(=O)[nH]1	33.3%
CCCN(CCC)S(=O)(=O)c1cc(NC(C)=O)ccc1C	-148%
CCOc1ccc(OCC)c(NCc2cc(C)on2)c1	-40.1%
FC(F)(F)c1cccc(N2CCC(NCc3cccnc3)CC2)c1	-64.5%
Cc1cc(NC(=O)NC2CCN(C(C)C)CC2)c2ncccc2c1	9.67%
Cn1cc(CCNCC2CNc3ccnn3C2)cn1 (centres undefined)	3.34%
COCCS(=O)(=O)NC(C)c1ccc(-n2nc(C)cc2C)cc1 (centres undefined)	1.91%
COc1ccc(C(C)N2CCC(CNC(C)=O)CC2)cc1Cl (centres undefined)	-51.5%
O=C(CC1CC1)N[C@@H]1CN(C(=O)c2ccoc2)C[C@@H]2CCCO[C@@H]21	-104%
Cn1cc(C2COC3(CCN(C(=O)c4ccsc4)CC3)C2)cn1 (centres undefined)	-67%
Cc1cc(C(=O)N2CC[C@@]3(C[C@@H](NS(C)(=O)=O)CCO3)C2)no1	-61.1%

SMILES	cytotoxicity at 10 µM
CO[C@H]1CCN(Cc2nccs2)C[C@@H]1Cc1ccccc1	-71.9%
COCC(=O)N1CCCC2(CCN(c3ccccc3)C2=O)C1 (centres undefined)	-74.3%
CCO[C@@H]1CCN(C(=O)c2ccnnc2)[C@@H]1Cc1cnn(C)c1	-62.8%
CC(C)Nc1ncnc2c1CCN(C(=O)c1ccc[nH]1)CC2	-77.6%
CCC1=N[C@@]2(CC[C@@H]3CN(C(=O)NCc4ccccc4C)C[C@@H]32)C(=O)N1	-71.1%
O=S(=O)(c1ccccc1)N1CCC2(CCCN2CC2CCCC2)C1 (centres undefined)	4.4%
CCCn1c(C)c(CC(=O)NCCC(N)=O)c2c1CC(C)(C)CC2=O	9.36%
CC(C)c1cc(C(=O)NCC2CCCN(c3ncccn3)C2)n(C)n1 (centres undefined)	17.2%
CN(C)c1nc2c(c(N(C)Cc3n[nH]c4c3CCCC4)n1)CCNCC2	3.2%
Cn1ncc(N2CCOC(CCNC(=O)NC(C)(C)C)C2)cc1=O (centres undefined)	22.6%
CCc1ccc(CCNc2ncnc3c2CCN(C(=O)C2CC2)C3)cc1	36.9%
CCO[C@H]1C[C@@H](O)C12CCN(C1CCN(c3ccccc3C)CC1)CC2	9.9%
CCc1c(C)nc(N)nc1NCCSCc1[nH]cnc1C	4.5%
CCC(Nc1nc(C)nc2onc(C)c12)c1nc(C)c(C)s1 (centres undefined)	37.2%
CC(C)[C@@H]1CN(C(=O)c2ccc3c(c2)CCCO3)C[C@H]1NS(C)(=O)=O	-6.53%
CCc1cn[nH]c1C1CCN(c2cc(C)c3ccc(OC)cc3n2)CC1	18.7%
COCCC1(C(=O)O)CCCN(C(=O)c2cc(C)oc2C)C1 (centres undefined)	-5.89%
COc1ccc(F)c(CN2CCCC(O)(CNCC(C)(C)C)C2=O)c1 (centres undefined)	12.2%
CCCn1ncc(C2CC(=O)NCc3nc4cc(C)ccn4c32)c1C (centres undefined)	-3.21%
CC(C)(CNc1cccc(Cl)c1)NC(=O)C1CCCN(CC(N)=O)C1 (centres undefined)	-1.46%
CCN1CC2(CCC1=O)CCN(C(=O)C(O)c1cccc(Cl)c1)CC2 (centres undefined)	0.636%
CN(CC1(CO)CCCC1)c1nc2c(c(=O)[nH]1)Cc1ccccc1OC2	11.7%

SMILES	cytotoxicity at 10 µM
CC(C)N1CCCC2(CCN(Cc3noc(C4CCCC4)n3)C2)C1=O (centres undefined)	2.24%
Cc1ccc(Oc2ncccc2CNS(=O)(=O)N2CCOCC2)cn1	9.83%
CCc1nnc(CN(C)Cc2cccc(C(=O)Nc3nccs3)c2)o1	-2.97%
CC(CN1CCC2(CC1)N=C(c1cccnc1)NC2=O)c1ccccc1 (centres undefined)	4.5%
COC[C@@]12CC[C@@H](N3CCOCC3)C[C@H]1CCN(c1cc(C)ccn1)C2	-3.53%
CC(C)c1ccc(NC2CCCN(Cc3ccncc3)C2)cc1 (centres undefined)	-10.8%
CN(Cc1ccno1)C(=O)c1cccc(CC2CCNCC2)c1	-15.9%
CN(CC1(CO)CC1)C(=O)C1CCC(=O)N(Cc2ccc(Cl)cc2)C1 (centres undefined)	-5.14%
CC[C@H](C)[C@@H](CO)NC(C)Cc1ccc(Cl)cc1 (some centres undefined)	-10.6%
CCc1cc(N2CCC3(CCCNC3=O)C2)nc(N2CCOCC2)n1 (centres undefined)	-0.28%
Cc1cc(=O)n(CC(=O)NC2CCCCC2)c2ccccc12	0.126%
COCCN1CCCC2(CCN(c3ncnc(C)c3C)C2)C1=O (centres undefined)	33.4%
Cc1cccc(C2CC(=O)Nc3c2c(=O)[nH]n3C(C)C)c1 (centres undefined)	-3.33%
CC(=O)Nc1cccc(-c2ccccc2CCN)c1	-5.85%
CCCOC(C)Cn1ccc2[nH]c(=O)c(C#N)cc2c1=O (centres undefined)	7.39%
CCCc1cc(CNC2CCN(c3cc(C)nc(N)n3)CC2)on1	-6.17%
CCN(CC)CCCN1CCN(c2nc(C)cnc2C)CC1	-31%
CC(=O)c1ccc(N2CCCC(CO)(CCOc3ccccc3)C2)nc1 (centres undefined)	3.15%
Cn1c(CN2CCCC2)nnc1C1CCCN(C(=O)C2CCOCC2)C1 (centres undefined)	-17%
Nc1cc2c(nn1)CCN(C(=O)CCCC1CCCCC1)C2	-0.0113%
CCNc1cc2c(nn1)CCN(C(=O)c1cc3cccc(C)c3o1)C2	-8.06%
CCOCCCn1c(NC(=O)c2scnc2C)nc2ccccc21	5.9%

SMILES	cytotoxicity at 10 µM
CC(C)(C)n1cc(C(=O)N2CCN(Cc3ccccc3F)CC2)cn1	10.6%
Cc1nc(CN(C)C2CCN(Cc3ccc4ccccc4n3)C2)no1 (centres undefined)	-2.23%
Cc1cc(N2CCC(Cc3ccccc3)CC2)nc(-c2ccncc2)n1	-2.68%
Cc1ccc(CN(CCCn2ccnc2)Cc2c[nH]nc2C(C)(C)C)s1	-3.91%
O=C(c1ccoc1)N1CCOC2(COCCN(CC3CC3)C2)C1 (centres undefined)	7.57%
Cc1cc(CN2C[C@@H]3CCCO[C@@H]3[C@H](N(C)C(C)C)C2)no1	2.44%
COc1ccc(CNC(C)c2cccc(Br)c2)c(OC)c1OC (centres undefined)	9.75%
COc1ccccc1CNC(C)c1ccc(-n2ccnc2)cc1 (centres undefined)	5.25%
COCCC(=O)N1CC2(CCN(Cc3ccccc3Cl)CC2)C1	-73.1%
CC(C)Nc1nc2c(cc1C(=O)NCC1CC1)CCN(CC1CC1)CC2	46.5%
CN(C)CCN1CCCC12CCN(Cc1nccn1C)CC2	-99.1%
CC(C)COCc1cncc2c1CCN(Cc1cnn(C)c1)C2	-7.96%
O=C(Nc1cccc(CNCc2csc(Br)c2)c1)C1CC1	7.97%
CC(C)N1CCCn2c(nc(CNC(=O)c3nccn3C)cc2=O)C1	2.84%
c1ccc(COC[C@@H]2CCC[C@@]23CNCCO3)nc1	-105%
CN(C)CCN1C(=O)CC[C@@H]2[C@H]1CCN2C(=O)c1ccc(C#N)cc1	-7.82%
c1cncc(N2CCCn3nnc(CN4CCCCC4)c3C2)c1	1.24%
O=C(c1cc(C2CC2)on1)N1C[C@@H]2COC[C@]2(COc2cccnc2)C1	-89.7%
Fc1cnc(N2CCOC3(CCN(Cc4ccsc4)CC3)C2)nc1	2.6%
OC1(Cn2ccc3ncccc32)CCN(Cc2ccccc2F)CC1	-5.33%
CCNc1c(NC(=O)NCCOC)c(=O)oc2ccccc12	-2.89%

Reference: ChEMBL document CHEMBL4513216, “Probing the Open Global Health Chemical Diversity Library for Multistage-Active Starting Points for Next-Generation Antimalarials” (ACS Infect Dis, 2020)
